Test results taken from ChEMBL document CHEMBL1152591, “Design, synthesis and structure-activity relationship of 2-(3',4',5'-trimethoxybenzoyl)-benzo[b]furan derivatives as a novel class of inhibitors of tubulin polymerization” (Bioorg Med Chem, 2009).

How the values were obtained:
[1] = Cytotoxicity against human Molt4/C8 cells after 2 days; details: MOLT-4, 48 h
[2] = tested on: L1210; assay: Cytotoxicity against mouse L1210 cells after 2 days; type: functional, cell-based; details: L1210, 48 h
Summary of the method: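 Cells were incubated with the compounds at 37 °C for two days, then counted on a Coulter counter. IC50 is the concentration that inhibits cell proliferation by 50%.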

[3] = tested on: CCRF-CEM; assay: Cytotoxicity against human CEM cells after 2 days; type: functional, cell-based; details: 48 h
[4] = tested on: HeLa; assay: Cytotoxicity against human HeLa cells after 2 days; type: functional, cell-based; details: 48 h
[5] = tested on: FM3A; assay: Cytotoxicity against mouse FM3A0 cells after 2 days; type: functional, cell-based; details: 48 h
[6] = organism: Bos taurus; assay: Displacement of [3H]colchicine from bovine tubulin at 5 uM
Summary of the method: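 Reaction mixtures held 1 μM bovine brain tubulin, 5 μM [3H]colchicine and 5 μM test compound. Inhibition of radiolabelled colchicine binding to tubulin is expressed as percent inhibition.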

[7] = Inhibition of bovine tubulin polymerization; parameters: species or system Bos taurus
Summary of the method: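 Purified bovine brain tubulin (10 μM) in glutamate buffer was preincubated with varying compound concentrations at 30 °C, then cooled to 0 °C. GTP was added and the mixture warmed to 30 °C in a recording spectrophotometer. Assembly was followed by turbidity.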

[8] = tested on: K562; assay: Cell cycle arrest in human K562 cells assessed as accumulation at S phase at 230 nM after 24 hrs by flow cytometry; type: functional
Summary of the method: (§1)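 K562 leukaemia cells were cultured for 24 h with compound at one fixed concentration. DNA content per cell was measured by the standard propidium iodide procedure and flow cytometry. Proportions of cells in the sub-G0–G1 (apoptotic), G0–G1, S and G2–M peaks were compared with an untreated control.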

[9] = tested on: K562; assay: Cell cycle arrest in human K562 cells assessed as accumulation at G2 phase at 230 nM after 24 hrs by flow cytometry; type: functional; summary of the method: as §1
[10] = tested on: K562; assay: Cell cycle arrest in human K562 cells assessed as accumulation at G1 phase at 230 nM after 24 hrs by flow cytometry; type: functional; summary of the method: as §1
[11] = tested on: K562; assay: Cell cycle arrest in human K562 cells assessed as accumulation at sub-G0/G1 phase at 230 nM after 24 hrs by flow cytometry; type: functional; summary of the method: as §1
[12] = tested on: K562; assay: Cell cycle arrest in human K562 cells assessed as accumulation at S phase at 420 nM after 24 hrs by flow cytometry; type: functional
[13] = tested on: K562; assay: Cell cycle arrest in human K562 cells assessed as accumulation at G1 phase at 420 nM after 24 hrs by flow cytometry; type: functional
[14] = tested on: K562; assay: Cell cycle arrest in human K562 cells assessed as accumulation at G2 phase at 420 nM after 24 hrs by flow cytometry; type: functional
[15] = tested on: K562; assay: Cell cycle arrest in human K562 cells assessed as accumulation at sub-G0/G1 phase at 420 nM after 24 hrs by flow cytometry; type: functional

| Compound | IC50 [1] [nM] | IC50 [2] [nM] | IC50 [3] [nM] | IC50 [4] [nM] | IC50 [5] [nM] | also measured |
| --- | --- | --- | --- | --- | --- | --- |
| COc1ccc2c(N(C)C)c(C(=O)c3cc(OC)c(OC)c(OC)c3)oc2c1 | 48 | – | – | – | – | – |
| COc1cc(C(=O)c2cc3ccc(O)cc3o2)cc(OC)c1OC | > 10000 | > 10000 | > 10000 | > 10000 | > 10000 | – |
| COc1cc(C(=O)c2oc3c(OC)cccc3c2C)cc(OC)c1OC | 400 | 1700 | 2400 | 530 | 1700 | – |
| COc1cc(C(=O)c2oc3cc(O)ccc3c2C)cc(OC)c1OC | 1300 | > 10000 | 4300 | 260 | > 10000 | – |
| COc1cc(C(=O)c2cc3ccccc3o2)cc(OC)c1OC | 8000 | > 10000 | > 10000 | – | > 10000 | – |
| COc1ccc2cc(C(=S)c3cc(OC)c(OC)c(OC)c3)oc2c1 | 100 | 180 | 220 | 100 | 320 | – |
| COc1ccc2oc(C(=O)c3cc(OC)c(OC)c(OC)c3)c(C)c2c1 | 1900 | 2300 | 400 | – | 4400 | Activity [6]: 65%; IC50 [7]: 1200 nM; Activity [8]: 40.38%; Activity [9]: 58.18%; Activity [10]: 1.44%; Activity [11]: 18.18% |
| COc1cc(C(=O)c2cc3cccc(OC)c3o2)cc(OC)c1OC | 7800 | > 10000 | > 10000 | > 10000 | > 10000 | – |
| COc1ccc2cc(C(O)c3cc(OC)c(OC)c(OC)c3)oc2c1 (configuration not stated) | 3000 | > 10000 | > 10000 | > 10000 | 7010 | – |
| COc1ccc2cc(C(=O)c3cc(OC)c(OC)c(OC)c3)oc2c1 | 59 | 90 | 70 | 110 | 100 | Activity [12]: 39.06%; Activity [13]: 1.83%; Activity [14]: 59.11%; Activity [6]: 79%; IC50 [7]: 700 nM; Activity [15]: 16.36% |
| COc1cc(C(=O)c2oc3ccccc3c2C)cc(OC)c1OC | 1300 | 2100 | 2000 | 890 | 2100 | – |
| COc1cc(C(=O)c2cc3cc(Cl)ccc3o2)cc(OC)c1OC | > 10000 | > 10000 | > 10000 | > 10000 | > 10000 | – |
| COc1ccc2c3c(oc2c1)C(=O)c1cc(OC)c(OC)c(OC)c1-3 | > 10000 | > 10000 | > 10000 | > 10000 | > 10000 | – |
| COc1ccc(/C=C\c2cc(OC)c(OC)c(OC)c2)cc1O | – | – | – | – | – | Activity [6]: 99% |
| COc1cc2cc(C(=O)c3cc(OC)c(OC)c(OC)c3)oc2cc1OC | 770 | 1800 | 1900 | 570 | 1200 | – |
| COc1cc(C(=O)c2cc3cc(Br)ccc3o2)cc(OC)c1OC | > 10000 | > 10000 | > 10000 | > 10000 | > 10000 | – |
